Source: PubChem BioAssay
Only some compounds are listed: those with a hit (about 3.5% of all), similar ones and a draw of the others.
RGS4 inh – inhibitors of human RGS4; HEK293 M3R/RGS4 inducible, Fluo-4 calcium flux; stronger effect = higher value; triggered by carbachol at its EC20; 0.45% of 310,000 active; P49798; B-score at 10 µM;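 active = B-score, a plate-corrected calcium signal, over three deviations above library mean, with baseline fluorescence within five deviations of library mean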;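 also: RGS4 expression induced by doxycycline in cells with stable M3 receptor; B-score is computed from the integrated fluorescence ratio over baseline after carbachol; higher B-score means a larger calcium signal and so more RGS4 inhibition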
RGS4 pot – RGS4 potentiation or activation. B-score at 10 µM. 0.92% of 310,000 active. HEK293 M3R/inducible RGS4, carbachol calcium flux Fluo4; stronger effect = lower value. AID 463111;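 active = B-score of the integrated calcium signal more than 4 SD below the library mean, with starting fluorescence not abnormally high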;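 also: negative B-score means reduced calcium response which marks RGS4 activation or potentiation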
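Detection: kinetic calcium fluorescence imaging with Fluo4-AM dye, 2 µM / Material: HEK293 cells with stable M3R and inducible RGS4 / Schedule: recording 10 s baseline at 1 Hz, 100 s post-agonist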
MrgX1 antagonist – antagonists of human MrgX1 receptor; Q96LB2; MRGX1-HEK293 calcium flux, Fluo-4, BAM8-22 antagonism; stronger effect = lower value; B-score at 10 µM; 1.3% of 310,000 active; AID 588676;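 active = calcium-response B-score plate-corrected more than 3 library SD below zero, starting fluorescence within 5 deviations, no agonist response on first addition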;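 also: peak minus trough fluorescence over baseline after final BAM8-22 challenge near maximal dose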
Target sequence (Q96LB2 whole entry, looked up): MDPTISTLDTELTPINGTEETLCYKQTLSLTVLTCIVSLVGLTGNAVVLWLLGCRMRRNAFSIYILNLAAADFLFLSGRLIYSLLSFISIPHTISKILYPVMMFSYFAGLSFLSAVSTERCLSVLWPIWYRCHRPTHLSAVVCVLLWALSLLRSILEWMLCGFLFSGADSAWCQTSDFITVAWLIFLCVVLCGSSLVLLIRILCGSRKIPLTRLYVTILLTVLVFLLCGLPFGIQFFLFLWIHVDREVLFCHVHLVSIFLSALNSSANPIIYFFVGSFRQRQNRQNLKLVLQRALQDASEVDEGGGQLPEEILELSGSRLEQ
MrgX1 agonist – agonists of human MrgX1 receptor; MrgX1-HEK293 cells, Fluo-4 calcium fluorescence, agonist mode; stronger effect = higher value; B-score at 10 µM; 0.44% of 310,000 active; AID 588627;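 active = calcium response B-score plate-corrected fluorescence ratio at least 3 library SD, with starting fluorescence B-score inside 5 SD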
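Assay system: stable human MrgX1 HEK293 cell line. Quantity: 15,000 cells per well. Schedule: cells plated overnight, dye loaded 0.5 h 37 °C, 0.5 h room temperature. Detection: Fluo-4 NW calcium-flux fluorescence, kinetic read. Read-out basis: peak-minus-minimum fluorescence over baseline, converted to B scores. Control set: positive and negative control wells on each plate.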
MrgX1 PAM – allosterically activates human MrgX1 receptor signaling; Q96LB2; MrgX1-HEK293, Fluo-4 calcium flux, FDSS; stronger effect = higher value; B-score at 10 µM; 0.63% of 310,000 active;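 active = plate-corrected calcium response at least 3 library SD above typical, normal starting fluorescence, not activating the receptor alone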;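 also: compound read alongside a low EC10 to EC30 dose of BAM8-22 agonist; peak minus trough fluorescence over baseline measured at the second addition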
* = called active by the depositor.

Results for Cc1ccc(S(=O)(=O)/N=C2/NC(=O)/C(=C\c3ccco3)S2)cc1 ?
MrgX1 antagonist: inactive; MrgX1 agonist: inactive; MrgX1 PAM: inactive

Results for COc1cc(/C=N/NC(N)=S)ccc1OCC(=O)Nc1ccc(C)cc1 ?
RGS4 inh: inactive; RGS4 pot: inactive; MrgX1 antagonist: -5.52*; MrgX1 agonist: inactive; MrgX1 PAM: inactive

How did C=CCNS(=O)(=O)c1ccc2nsnc2c1 do in these assays?
RGS4 inh: inactive; RGS4 pot: inactive; MrgX1 antagonist: inactive; MrgX1 agonist: inactive; MrgX1 PAM: inactive

Results for Cc1cc2nc(N3C(=O)CNC3=S)sc2cc1C ?
RGS4 inh: inactive; RGS4 pot: inactive; MrgX1 antagonist: inactive; MrgX1 agonist: inactive; MrgX1 PAM: inactive

What do the screens show for `Cn1cccc1-c1cc(C(=O)N/N=C/C=C/c2ccccc2)[nH]n1`?
RGS4 inh: inactive; RGS4 pot: inactive; MrgX1 antagonist: -5.78*; MrgX1 agonist: inactive; MrgX1 PAM: inactive

How did CCCCOP(=O)(c1ccc(N(C)C)cc1)C(Nc1ccccc1)c1ccccc1 (centres undefined) do in these assays?
RGS4 inh: inactive; RGS4 pot: -7.29*; MrgX1 antagonist: inactive; MrgX1 agonist: inactive; MrgX1 PAM: inactive

What do the screens show for `Cc1nc(-c2ccc(NC(=O)C3CC3)cc2)cs1`?
RGS4 inh: inactive; RGS4 pot: inactive; MrgX1 antagonist: inactive; MrgX1 agonist: inactive; MrgX1 PAM: inactive

What do the screens show for `COc1ccc(/C=N/Nc2nnc(Cc3ccccc3)c(=O)[nH]2)cc1`?
RGS4 inh: inactive; RGS4 pot: inactive; MrgX1 antagonist: inactive; MrgX1 agonist: 27.8*; MrgX1 PAM: inactive

Results for COCCNC(=S)NNc1ccccc1[N+](=O)[O-] ?
RGS4 inh: inactive; RGS4 pot: inactive; MrgX1 antagonist: -5.12*; MrgX1 agonist: inactive; MrgX1 PAM: inactive

What do the screens show for `COc1ccccc1C(CNC(=O)C(C)Oc1ccc(Br)cc1)N1CCCC1` (centres undefined)?
RGS4 inh: inactive; RGS4 pot: inactive; MrgX1 antagonist: inactive; MrgX1 agonist: inactive; MrgX1 PAM: inactive

What do the screens show for `CCCCn1c(=O)nc2n(-c3ccccc3C)c3ccccc3cc-2c1=O`?
RGS4 inh: inactive; RGS4 pot: -7.62*; MrgX1 antagonist: inactive; MrgX1 agonist: inactive; MrgX1 PAM: inactive

How did CC(C)(C)c1ccc(/C=C/C(=O)N2CCN(c3ncccn3)CC2)cc1 do in these assays?
RGS4 inh: inactive; RGS4 pot: inactive; MrgX1 antagonist: -6.26*; MrgX1 agonist: inactive; MrgX1 PAM: inactive

What do the screens show for `COc1ccc(OC)c(/C=N/NC(=O)c2ccc(N(C)S(=O)(=O)c3ccccc3)cc2)c1`?
RGS4 inh: inactive; RGS4 pot: inactive; MrgX1 antagonist: inactive; MrgX1 agonist: inactive; MrgX1 PAM: 7.05*

Results for Nc1nc(Nc2cccc(F)c2)nc(NCCO)c1[N+](=O)[O-] ?
RGS4 inh: inactive; RGS4 pot: inactive; MrgX1 antagonist: inactive; MrgX1 agonist: inactive; MrgX1 PAM: inactive

What do the screens show for `CCc1ccc(C(C(=O)NCc2ccc(OC)cc2)N(CCOC)C(=O)Cc2cccs2)cc1` (centres undefined)?
RGS4 inh: inactive; RGS4 pot: inactive; MrgX1 antagonist: inactive; MrgX1 agonist: inactive; MrgX1 PAM: inactive

How did N#CC1=C(N)SC(N)=C(C#N)C1Cc1ccccc1 do in these assays?
RGS4 inh: inactive; RGS4 pot: inactive; MrgX1 antagonist: inactive; MrgX1 agonist: inactive; MrgX1 PAM: inactive

How did CCCOc1ccc(N2C(=O)CC(N(CCc3ccc(OC)cc3)C(=O)c3ccccc3)C2=O)cc1 (centres undefined) do in these assays?
RGS4 inh: inactive; RGS4 pot: inactive; MrgX1 antagonist: -4.64*; MrgX1 agonist: inactive; MrgX1 PAM: inactive

What do the screens show for `CCCCCCSc1cc(-c2nc3ccc(C)cn3c2NCc2ccccc2)ccc1OC`?
RGS4 inh: inactive; RGS4 pot: inactive; MrgX1 antagonist: inactive; MrgX1 agonist: inactive; MrgX1 PAM: inactive

Results for CC1CCCN(C(=O)CN2C(=O)CSc3ccc(S(=O)(=O)N4CCOCC4)cc32)C1 (centres undefined) ?
RGS4 inh: inactive; RGS4 pot: inactive; MrgX1 antagonist: inactive; MrgX1 agonist: inactive; MrgX1 PAM: inactive
